This note sets out measurements from ChEMBL document CHEMBL1121551, “Amino acid and dipeptide derivatives of daunorubicin. 2. Cellular pharmacology and antitumor activity on L1210 leukemic cells in vitro and in vivo” (1980).

Experiment [1] has as its system Mus musculus. The experiment can be described thus: Chemotherapeutic activity was evaluated by measuring the percent increase in life span of female DBA2 mice intravenously inoculated with L1210 leukemia at 50(mg/kg)/day, iv. Type of experiment: functional. A digest of the protocol:
(§1)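 Female DBA2 mice given 10^4 L1210 cells iv on day 0; cells harvested from a 6- to 8-day-old ascitic L1210 form. Drug given iv on days 1 and 2 at the stated daily dose. Read-outs are % increase in life span and the number of mice alive on day 30 over the total.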

Experiment [2] concerns Mus musculus. The experiment can be described thus: Chemotherapeutic activity was evaluated by measuring number of survivors on day 30 / total number of mice at 50(mg/kg)/day, iv; 0/7. Type of experiment: functional. The essentials: as §1
Experiment [3] concerns Mus musculus. In words: Chemotherapeutic activity was evaluated by measuring number of survivors on day 30 / total number of mice at 60 mg/kg/day, sc; 0/18. The class given is functional.
Experiment [4] relates to Mus musculus. In words: Chemotherapeutic activity was evaluated by measuring percent change in weight on day 8 at 50(mg/kg)/day, iv. The class given is functional. A digest of the protocol:
(§2)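 Female DBA2 mice were inoculated iv on day 0 with 10^4 L1210 leukemic cells. Drugs were given iv on days 1 and 2 at the stated daily dose. Percent body weight change was recorded on day 8, and weight loss served as the index of general toxicity.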

Experiment [5] has as its system Mus musculus. In words: Chemotherapeutic activity was evaluated by measuring percent change in weight on day 8 at 60 mg/kg/day, sc. Type of experiment: functional. The essentials: (§3)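 Drugs were given iv on days 1 and 2 at the stated daily dose. Average tumor diameter was estimated daily with calipers, and body weight change was recorded on day 8. Results from several experiments are given as mean ± SD.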

Experiment [6] has as its system Mus musculus. The experiment can be described thus: Chemotherapeutic activity was evaluated by measuring percent change in weight on day 8 at 66 mg/kg/day, sc. The class given is functional. The essentials: as §3
Experiment [7] relates to Mus musculus. The experiment can be described thus: Chemotherapeutic activity was evaluated by measuring number of survivors on day 30 / total number of mice at 66 mg/kg/day, sc; 0/9. The class given is functional.
Experiment [8] relates to Mus musculus. The experiment can be described thus: Chemotherapeutic activity was evaluated by measuring mean tumor diameter on day 8 at 60 mg/kg/day, iv.
The test system of experiment [9] is Mus musculus. The experiment can be described thus: Chemotherapeutic activity was evaluated by measuring mean tumor diameter on day 8 at 66 mg/kg/day, iv.
Experiment [10] concerns Mus musculus. The experiment can be described thus: Chemotherapeutic activity was evaluated by measuring mean tumor diameter on day 12 at 66 mg/kg/day, iv.
Experiment [11] has as its system Mus musculus. The experiment can be described thus: Percent increase in life span of female DBA2 mice subcutaneously inoculated with L1210 leukemia at 60 mg/kg/day, iv.
For experiment [12], the system named is Mus musculus. In words: Percent increase in life span of female DBA2 mice subcutaneously inoculated with L1210 leukemia at 66 mg/kg/day, iv.
Experiment [13] has as its system Mus musculus. The experiment can be described thus: Chemotherapeutic activity was evaluated by measuring the percent increase in life span of female DBA2 mice intravenously inoculated with L1210 leukemia at 10 mg/kg/day, iv. Type of experiment: functional. A digest of the protocol: as §1
Experiment [14] deals with Mus musculus. In words: Chemotherapeutic activity was evaluated by measuring the percent increase in life span of female DBA2 mice intravenously inoculated with L1210 leukemia at 11 mg/kg/day, iv. Type of experiment: functional. The essentials: as §1
Experiment [15] deals with Mus musculus. In words: Chemotherapeutic activity was evaluated by measuring the percent increase in life span of female DBA2 mice intravenously inoculated with L1210 leukemia at 12(mg/kg)/day, iv. The class given is functional. A digest of the protocol: as §1
The subject of experiment [16] is Mus musculus. The experiment can be described thus: Chemotherapeutic activity was evaluated by measuring mean tumor diameter on day 12 at 12(mg/kg)/day, sc. Type of experiment: functional.
Experiment [17] has as its system Mus musculus. The experiment can be described thus: Chemotherapeutic activity was evaluated by measuring the percent increase in life span of female DBA2 mice subcutaneously inoculated with L1210 leukemia at 12(mg/kg)/day, sc. Type of experiment: functional.
Experiment [18] has as its system Mus musculus. The experiment can be described thus: Chemotherapeutic activity was evaluated by measuring number of survivors on day 30 / total number of mice at 10 mg/kg/day, iv; 0/18. Type of experiment: functional. A digest of the protocol:
as §1

Experiment [19] has as its system Mus musculus. In words: Chemotherapeutic activity was evaluated by measuring number of survivors on day 30 / total number of mice at 10 mg/kg/day, sc; 0/58. Type of experiment: functional.
For experiment [20], the system named is Mus musculus. In words: Chemotherapeutic activity was evaluated by measuring number of survivors on day 30 / total number of mice at 11 mg/kg/day, iv; 0/37. The class given is functional. The essentials: as §1
Experiment [21] has as its system Mus musculus. In words: Chemotherapeutic activity was evaluated by measuring number of survivors on day 30 / total number of mice at 11 mg/kg/day, sc; 3/37. The class given is functional.
Experiment [22] concerns Mus musculus. The experiment can be described thus: Chemotherapeutic activity was evaluated by measuring number of survivors on day 30 / total number of mice at 12(mg/kg)/day, iv; 6/34. Type of experiment: functional. The essentials:
as §1

Experiment [23] deals with Mus musculus. In words: Chemotherapeutic activity was evaluated by measuring number of survivors on day 30 / total number of mice at 12(mg/kg)/day, sc; 3/36. The class given is functional.
For experiment [24], the system named is Mus musculus. The experiment can be described thus: Chemotherapeutic activity was evaluated by measuring percent change in weight on day 8 at 10 mg/kg/day, iv. The class given is functional. The essentials: as §2
In experiment [25] the test system is Mus musculus. The experiment can be described thus: Chemotherapeutic activity was evaluated by measuring percent change in weight on day 8 at 10 mg/kg/day, sc. The class given is functional. The essentials:
as §3

In experiment [26] the test system is Mus musculus. The experiment can be described thus: Chemotherapeutic activity was evaluated by measuring percent change in weight on day 8 at 11 mg/kg/day, iv. Type of experiment: functional. The essentials:
as §2

For experiment [27], the system named is Mus musculus. The experiment can be described thus: Chemotherapeutic activity was evaluated by measuring percent change in weight on day 8 at 11 mg/kg/day, sc. Type of experiment: functional. A digest of the protocol: as §3
Experiment [28] has as its system Mus musculus. In words: Chemotherapeutic activity was evaluated by measuring percent change in weight on day 8 at 12(mg/kg)/day, iv. The class given is functional. The essentials: as §2
The subject of experiment [29] is Mus musculus. The experiment can be described thus: Chemotherapeutic activity was evaluated by measuring percent change in weight on day 8 at 12(mg/kg)/day, sc. The class given is functional.
For experiment [30], the system named is Mus musculus. The experiment can be described thus: Chemotherapeutic activity was evaluated by measuring mean tumor diameter on day 8 at 10 mg/kg/day, iv.
In experiment [31] the test system is Mus musculus. The experiment can be described thus: Chemotherapeutic activity was evaluated by measuring mean tumor diameter on day 8 at 11 mg/kg/day, iv.
Experiment [32] concerns Mus musculus. The experiment can be described thus: Chemotherapeutic activity was evaluated by measuring mean tumor diameter on day 12 at 10 mg/kg/day, iv.
The subject of experiment [33] is Mus musculus. The experiment can be described thus: Chemotherapeutic activity was evaluated by measuring mean tumor diameter on day 12 at 11 mg/kg/day, iv.
The test system of experiment [34] is Mus musculus. In words: Percent increase in life span of female DBA2 mice subcutaneously inoculated with L1210 leukemia at 11 mg/kg/day, iv.
Experiment [35] deals with Mus musculus. In words: Percent increase in life span of female DBA2 mice subcutaneously inoculated with L1210 leukemia at 10 mg/kg/day, iv.

For the compound `COc1cccc2c1C(=O)c1c(O)c3c(c(O)c1C2=O)C[C@@](O)(C(C)=O)C[C@@H]3O[C@H]1C[C@H](NC(=O)[C@H](C)N)[C@H](O)[C@H](C)O1`, the Increase in life-span with Mus musculus [1] is on record as 14%; in the experiment on Mus musculus [11] it was 37%; with Mus musculus [12], 61%. Further, the Survivors in the experiment with Mus musculus [2], in the experiment on Mus musculus [3] and with Mus musculus [7] was 0 throughout. Besides, the Weight change in the experiment with Mus musculus [4] was -4.4%; in the experiment on Mus musculus [5], -5.9%; in the experiment with Mus musculus [6] it was -8.5%. The Diameter is 1.3 mm with Mus musculus [8], 0 mm in the experiment on Mus musculus [9] and 4.2 mm in the experiment on Mus musculus [10].

Regarding `COc1cccc2c1C(=O)c1c(O)c3c(c(O)c1C2=O)C[C@@](O)(C(C)=O)C[C@@H]3O[C@H]1C[C@H](N)[C@H](O)[C@H](C)O1` [DAUNORUBICIN], the Increase in life-span came to 42% in the experiment with Mus musculus [13]; 66% in the experiment with Mus musculus [14]; 123% in the experiment with Mus musculus [15]; 83% in the experiment with Mus musculus [17]; 67% in the experiment on Mus musculus [34]; 65% in the experiment on Mus musculus [35]. Besides, the Diameter came out at 2 mm with Mus musculus [16]; 0.3 mm in the experiment on Mus musculus [30]; 0.4 mm with Mus musculus [31]; 4.1 mm in the experiment with Mus musculus [32]; 2.9 mm in the experiment with Mus musculus [33]. Further, the Survivors turned out to be 0 with Mus musculus [18]; 0 in the experiment on Mus musculus [19]; 0 in the experiment with Mus musculus [20]; 3 in the experiment with Mus musculus [21]; 6 with Mus musculus [22]; 3 with Mus musculus [23]. Further, the Weight change is recorded as -1.1% with Mus musculus [24]; -4.3% in the experiment with Mus musculus [25]; -3.2% in the experiment on Mus musculus [26]; -5.9% with Mus musculus [27]; -8.4% in the experiment on Mus musculus [28]; -6.3% in the experiment with Mus musculus [29].
